Results reported in ChEMBL document CHEMBL1135717, “Minor groove DNA binders as antimicrobial agents. 1. Pyrrole tetraamides are potent antibacterials against vancomycin resistant Enterococci [corrected] and methicillin resistant Staphylococcus aureus” (J Med Chem, 2002).
Values after ≈ are worked out from the molar mass of the structure shown.

Legend:
[1] = Toxicity assessed in human T-cells using a colorimetric cell proliferation assay.; format: cell-based
How it was run: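 CCRF-CEM human leukemia T-cells in RPMI-1640 with 10% FBS and gentamicin 0.1 mg/mL, seeded at 4 × 10^4 cells/well. Compound added at start at 50, 25, 12.5 and 6.3 μM. WST-1 cleavage read by absorbance at 440 nm at 24, 48 and 72 h. Value reported as lowest % of no-compound control, typically 72 h at 50 μM. At least triplicate.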

[2] = system: Staphylococcus aureus; assay: In vitro antimicrobial activity against Methicillin resistant Staphylococcus aureus; format: functional
How it was run: (§1)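 Broth microdilution MIC per NCCLS M7-A4. Compounds dissolved fresh in DMSO as 10 mM stock, then diluted in BHI medium for VRE (BM4147, UCD3) or Mueller-Hinton medium for MRSA. Seven 1:2 serial dilutions gave test concentrations of 45.5 to 0.7 μM. MIC read by visual inspection of wells after 2 days.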

[3] = system: Enterococcus; assay: In vitro antimicrobial activity against Vancomycin resistant enterococcus strain UCD-3; format: functional; how it was run: as §1
[4] = system: Nucleic Acid; assay: DNA binding measured as Changes in the DNA melting temperature of an AT-rich dodecamer (CGATTATTAAGC) (GCTTAATAATCG) upon binding of an equimolar amount of compound; format: nucleic-acid assay
How it was run: (§2)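 Melting monitored by UV absorbance at 260 nm in 10 mM HEPES pH 7.2, 0.1 mM EDTA, 50 mM NaCl. 12-bp AT-rich oligo at 5 μM mixed with compound at equimolar ratio. Temperature ramped 15 to 95 °C at 0.2 °C/min. Tm by derivative method, checked by hyperchromicity. ΔTm is Tm with compound minus Tm without. At least duplicate.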

[5] = system: Enterococcus; assay: In vitro antimicrobial activity against Vancomycin resistant enterococcus strain BM4147; format: functional; how it was run: as §1
[6] = system: Nucleic Acid; assay: Changes in the DNA melting temperature of an AT-rich dodecamer (CGATTATTAAGC) (GCTTAATAATCG) upon binding of an equimolar amount of compound; format: nucleic-acid assay; how it was run: as §2

SMILES	NCC [1] [%]	MIC [2] [µM]	MIC [3] [µM]	ΔTm [4] [°C]	MIC [5] [µM]	ΔTm [6]
CC(C)CCn1cc(NC(=O)C2CCC(C(=O)Nc3cc(C(=O)NCCC(=N)N)n(CCC(C)C)c3)CC2)cc1C(=O)NCCC(=N)N (stereo not given)	88	11.4 (≈ 7.6 µg/mL)	> 45.5	11	> 45.5	
C/N=C(/CCNC(=O)c1cc(NC(=O)c2ccc(C(=O)Nc3cc(C(=O)NCC/C(=N/C)NC)n(CCC(C)C)c3)cc2)cn1CCC(C)C)NC		1.4 (≈ 1 µg/mL)	1.4 (≈ 1 µg/mL)	26	1.4 (≈ 1 µg/mL)	
CNC(=N)CCNC(=O)c1cc(NC(=O)c2ccc(C(=O)Nc3cc(C(=O)NCCC(=N)NC)n(CCC(C)C)c3)cc2)cn1CCC(C)C	78					
Cc1cc(C(=O)Nc2cc(C(=O)NCCC(=N)N)n(CC3CC3)c2)ccc1C(=O)Nc1cc(C(=O)NCCC(=N)N)n(CC2CC2)c1	87	2.8 (≈ 1.8 µg/mL)	2.8 (≈ 1.8 µg/mL)	26	2.8 (≈ 1.8 µg/mL)	
CC(C)CCn1cc(NC(=O)c2ccc(C(=O)Nc3cc(C(=O)NCCC(=N)N)n(CCC(C)C)c3)c3ccccc23)cc1C(=O)NCCC(=N)N	15	2.8 (≈ 1.99 µg/mL)	5.7 (≈ 4.05 µg/mL)	20	2.8 (≈ 1.99 µg/mL)	
CC(C)CCn1cc(NC(=O)c2ccc(C(=O)Nc3cc(C(=O)NCCC4=NCCCN4)n(CCC(C)C)c3)cc2)cc1C(=O)NCCC1=NCCCN1	51	0.7 (≈ 0.519 µg/mL)	0.7 (≈ 0.519 µg/mL)	28	0.7 (≈ 0.519 µg/mL)	
CC(C)CCn1cc(NC(=O)c2ccnc(C(=O)Nc3cc(C(=O)NCCC(=N)N)n(CCC(C)C)c3)c2)cc1C(=O)NCCC(=N)N	6	2.8 (≈ 1.85 µg/mL)	22.7 (≈ 15 µg/mL)	11	22.7 (≈ 15 µg/mL)	
N=C(N)CCNC(=O)c1cc(NC(=O)c2cnc(C(=O)Nc3cc(C(=O)NCCC(=N)N)n(CC4CC4)c3)cn2)cn1CC1CC1	90	2.8 (≈ 1.77 µg/mL)	5.7 (≈ 3.6 µg/mL)	23	2.8 (≈ 1.77 µg/mL)	
CCC/N=C(\N)CCNC(=O)c1cc(NC(=O)c2ccc(C(=O)Nc3cc(C(=O)NCC/C(N)=N/CCC)n(CCC(C)C)c3)cc2)cn1CCC(C)C	15	1.4 (≈ 1.04 µg/mL)	1.4 (≈ 1.04 µg/mL)	26	1.4 (≈ 1.04 µg/mL)	
Cn1cc(NC(=O)c2cc(NC(=O)c3cc(NC=O)cn3C)cn2C)cc1C(=O)NCCC(=N)N [STALLIMYCIN]	79	> 45.5	> 45.5		> 45.5	26
N=C(N)CCNC(=O)c1cc(NC(=O)c2cc(C(=O)Nc3cc(C(=O)NCCC(=N)N)n(CC4CC4)c3)[nH]n2)cn1CC1CC1	88	2.8 (≈ 1.73 µg/mL)	5.7 (≈ 3.53 µg/mL)	26	5.7 (≈ 3.53 µg/mL)	
N=C(N)CCNC(=O)c1cc(NC(=O)c2ccc(C(=O)Nc3cc(C(=O)NCCC(=N)N)n(CC4CC4)c3)c([N+](=O)[O-])c2)cn1CC1CC1	87	1.4 (≈ 0.943 µg/mL)	2.8 (≈ 1.89 µg/mL)	28	2.8 (≈ 1.89 µg/mL)	
N=C(N)CCNC(=O)c1cc(NC(=O)c2ccc(C(=O)Nc3cc(C(=O)NCCC(=N)N)n(CC4CC4)c3)nc2)cn1CC1CC1	82	1.4 (≈ 0.882 µg/mL)	2.8 (≈ 1.76 µg/mL)	27	1.4 (≈ 0.882 µg/mL)	
N=C(N)CCNC(=O)c1cc(NC(=O)c2ccc(C(=O)Nc3cc(C(=O)NCCC(=N)N)n(CC4CC4)c3)cc2)cn1CC1CC1	72	1.4 (≈ 0.88 µg/mL)	0.7 (≈ 0.44 µg/mL)	28	2.8 (≈ 1.76 µg/mL)	
CC(C)CCn1cc(NC(=O)c2ccc(C(=O)Nc3cc(C(=O)NCCN=C(N)N)n(CCC(C)C)c3)cc2)cc1C(=O)NCCN=C(N)N	5	0.7 (≈ 0.484 µg/mL)	1.4 (≈ 0.967 µg/mL)	25	1.4 (≈ 0.967 µg/mL)	
CCCn1cc(NC(=O)c2ccc(C(=O)Nc3cc(C(=O)NCCC(=N)N)n(CCC)c3)cc2)cc1C(=O)NCCC(=N)N	61	11.1 (≈ 6.71 µg/mL)	5.6 (≈ 3.39 µg/mL)		5.6 (≈ 3.39 µg/mL)	29

SMILES	NCC [1] [%]	MIC [2] [µM]	MIC [3] [µM]	ΔTm [4] [°C]	MIC [5] [µM]	ΔTm [6]
CN=C(CCNC(=O)c1cc(NC(=O)c2ccc(C(=O)Nc3cc(C(=O)NCCC(=NC)NC)n(CCC(C)C)c3)cc2)cn1CCC(C)C)NC	50					
CC(C)CCn1cc(NC(=O)C2=CC=C(C(=O)Nc3cc(C(=O)NCCC(=N)N)n(CCC(C)C)c3)CC2)cc1C(=O)NCCC(=N)N	23	0.7 (≈ 0.464 µg/mL)	1.4 (≈ 0.928 µg/mL)	26	1.4 (≈ 0.928 µg/mL)	
CC/N=C(\N)CCNC(=O)c1cc(NC(=O)c2ccc(C(=O)Nc3cc(C(=O)NCC/C(N)=N/CC)n(CCC(C)C)c3)cc2)cn1CCC(C)C	74	1.4 (≈ 1 µg/mL)	1.4 (≈ 1 µg/mL)	27	1.4 (≈ 1 µg/mL)	
CC(C)CCn1cc(NC(=O)c2ccc3cc(C(=O)Nc4cc(C(=O)NCCC(=N)N)n(CCC(C)C)c4)ccc3c2)cc1C(=O)NCCC(=N)N	0	> 45.5	> 45.5	24	> 45.5	
C/N=C(\N)CCNC(=O)c1cc(NC(=O)c2ccc(C(=O)Nc3cc(C(=O)NCC/C(N)=N/C)n(CCC(C)C)c3)cc2)cn1CCC(C)C		0.7 (≈ 0.482 µg/mL)	1.4 (≈ 0.964 µg/mL)	28	1.4 (≈ 0.964 µg/mL)	
CC(C)CCn1cc(NC(=O)c2ccc(C(=O)Nc3cc(C(=O)NCCC(=N)N)n(CCC(C)C)c3)cc2)cc1C(=O)NCCC(=N)N	4	1.4 (≈ 0.925 µg/mL)	0.7 (≈ 0.463 µg/mL)		0.7 (≈ 0.463 µg/mL)	28
CC(C)CCn1cc(NC(=O)c2cnc(C(=O)Nc3cc(C(=O)NCCC(=N)N)n(CCC(C)C)c3)cn2)cc1C(=O)NCCC(=N)N	32	2.8 (≈ 1.86 µg/mL)	2.8 (≈ 1.86 µg/mL)	20	2.8 (≈ 1.86 µg/mL)	
CC(C)CCn1cc(NC(=O)c2ccc(C(=O)Nc3cc(C(=O)NCCC(=N)N)n(CCC(C)C)c3)c([N+](=O)[O-])c2)cc1C(=O)NCCC(=N)N	42	1.4 (≈ 0.988 µg/mL)	1.4 (≈ 0.988 µg/mL)	25	1.4 (≈ 0.988 µg/mL)	
Cn1cc(NC(=O)c2ccc(C(=O)Nc3cc(C(=O)NCCC(=N)N)n(C)c3)cc2)cc1C(=O)NCCC(=N)N	56	22.7 (≈ 12.5 µg/mL)	> 45.5		22.2 (≈ 12.2 µg/mL)	30
Cc1cc(C(=O)Nc2cc(C(=O)NCCC(=N)N)n(CCC(C)C)c2)ccc1C(=O)Nc1cc(C(=O)NCCC(=N)N)n(CCC(C)C)c1	38	0.7 (≈ 0.472 µg/mL)	1.4 (≈ 0.945 µg/mL)	24	1.4 (≈ 0.945 µg/mL)	
Cc1cc(C(=O)Nc2cc(C(=O)NCCC(=N)N)n(CCC(C)C)c2)c(C)cc1C(=O)Nc1cc(C(=O)NCCC(=N)N)n(CCC(C)C)c1	75	11.4 (≈ 7.85 µg/mL)	> 45.5	12	> 45.5	
CC(C)CCn1cc(NC(=O)c2ccc(C(=O)Nc3cc(C(=O)NCCN)n(CCC(C)C)c3)cc2)cc1C(=O)NCCN	24	2.8 (≈ 1.7 µg/mL)	11.4 (≈ 6.92 µg/mL)	20	11.4 (≈ 6.92 µg/mL)	
N=C(N)CCNC(=O)c1cc(NC(=O)c2ccc(C(=O)Nc3cc(C(=O)NCCC(=N)N)n(CC4CC4)c3)s2)cn1CC1CC1	65	1.4 (≈ 0.889 µg/mL)	2.8 (≈ 1.78 µg/mL)	27	1.4 (≈ 0.889 µg/mL)	
CC(C)CCn1cc(NC(=O)CCCCC(=O)Nc2cc(C(=O)NCCC(=N)N)n(CCC(C)C)c2)cc1C(=O)NCCC(=N)N	87	> 45.5	> 45.5	10	> 45.5	
CC(C)CCn1cc(NC(=O)c2ccc(C(=O)Nc3cc(C(=O)NCCC(=N)N)n(CCC(C)C)c3)nc2)cc1C(=O)NCCC(=N)N	3	1.4 (≈ 0.927 µg/mL)	1.4 (≈ 0.927 µg/mL)	25	0.7 (≈ 0.463 µg/mL)	
